Reference: ChEMBL document CHEMBL2384906, “Biological activity, design, synthesis and structure activity relationship of some novel derivatives of curcumin containing sulfonamides” (Eur J Med Chem, 2013)
≈ marks a conversion by molar mass, not a printed value. Calls of active or inactive are those of the source. No cut-off for these calls is given here.

Legend:
[1] = tested on: Escherichia coli; test: Antimicrobial activity against Escherichia coli ATCC 35218 after 24 hrs by broth micro serial dilution method; assay type: functional; settings: ATCC 35218, 24 h
Method in brief: (§1)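 This was broth microdilution in autoclaved Mueller-Hinton broth. 150 µL of compound per well was serially diluted […], and 50 µL of test organism was added. Plates were incubated 24 h at 37 °C and optical density was read.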

[2] = tested on: Pseudomonas aeruginosa; test: Antimicrobial activity against Pseudomonas aeruginosa ATCC 15499 assessed as diameter of inhibition zone at 40 uM after 24 hrs by Kirby -Baur disc diffusion method; assay type: functional; settings: ATCC 15499, 24 h, read-out: DIZ
Method in brief: (§2)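 Kirby-Bauer disc diffusion was used. Acetone stocks (160 µM) were serially doubled down to 80, 40 and 20 µM. 4 µL of each went onto 5 mm sterile paper discs, which were dried 30 min at 50 °C. Inoculum was 1.5 × 10⁸ CFU/mL diluted to 3 × 10² CFU/mL, and 50 µL was spread on Mueller-Hinton agar. After 24 h at 37 °C the inhibition-zone diameter was measured. Ciprofloxacin served as positive control.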

[3] = tested on: Salmonella typhi; test: Antimicrobial activity against Salmonella typhi ATCC 23564 after 24 hrs by broth micro serial dilution method; assay type: functional, Salmonella enterica subsp. enterica serovar Typhi; settings: Salmonella enterica, ATCC 23564, 24 h
[4] = tested on: HeLa; test: Cytotoxicity against human HeLa cells after 24 hrs by MTT assay; assay type: functional, cell-based
Method in brief: (§3)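 The MTT assay seeded 5 × 10⁴ cells per well and grew them 24 h in RPMI 1640 with compound at 2.5–200 µM. Medium without cells was the blank and adriamycin the positive control. MTT was added for 4 h at 37 °C, formazan was solubilised, and absorbance was read at 570 nm. IC50 is the concentration that cuts viability 50% against untreated cells.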

[5] = tested on: HepG2; test: Cytotoxicity against human HepG2 cells after 24 hrs by MTT assay; assay type: functional, cell-based; method in brief: as §3
[6] = tested on: Escherichia coli; test: Antimicrobial activity against Escherichia coli ATCC 35218 assessed as diameter of inhibition zone at 80 uM after 24 hrs by Kirby -Baur disc diffusion method; assay type: functional; settings: ATCC 35218, 24 h, read-out: DIZ; method in brief: as §2
[7] = tested on: Pseudomonas aeruginosa; test: Antimicrobial activity against Pseudomonas aeruginosa ATCC 15499 assessed as diameter of inhibition zone at 80 uM after 24 hrs by Kirby -Baur disc diffusion method; assay type: functional; settings: ATCC 15499, 24 h, read-out: DIZ; method in brief: as §2
[8] = tested on: Aspergillus flavus; test: Antifungal activity against Aspergillus flavus MTCC 1021 assessed as zone of inhibition at 20 uM after 48 hrs by disc diffusion method; assay type: functional
Method in brief: (§4)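 Spores from 4-day potato dextrose agar cultures, suspended in sterile water at 1.5 × 10⁵ CFU/mL. 0.2 mL was spread on potato dextrose agar. 5 mm filter-paper discs soaked with test compound were laid on the lawn. Incubation was 48 h at 28 °C, then the inhibition zone was measured in mm. Fluconazole was the positive control and acetone the negative control.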

[9] = tested on: Trichoderma viride; test: Antifungal activity against Trichoderma viride MTCC 1107 assessed as zone of inhibition at 80 uM after 48 hrs by disc diffusion method; assay type: functional; settings: MTCC 1107, 48 h, read-out: IZ; method in brief: as §4
[10] = tested on: Trichoderma viride; test: Antifungal activity against Trichoderma viride MTCC 1107 after 48 hrs; assay type: functional; settings: MTCC 1107, 48 h
[11] = tested on: Curvularia lunata; test: Antifungal activity against Curvularia lunata MTCC 581 after 48 hrs; assay type: functional; settings: MTCC 581, 48 h
[12] = tested on: Escherichia coli; test: Antimicrobial activity against Escherichia coli ATCC 35218 assessed as diameter of inhibition zone at 20 uM after 24 hrs by Kirby -Baur disc diffusion method; assay type: functional; settings: ATCC 35218, 24 h, read-out: DIZ; method in brief: as §2
[13] = tested on: Bacillus cereus; test: Antimicrobial activity against Bacillus cereus MTCC 7350 assessed as diameter of inhibition zone at 40 uM after 24 hrs by Kirby -Baur disc diffusion method; assay type: functional; settings: MTCC 7350, 24 h, read-out: DIZ; method in brief: as §2
[14] = tested on: HCT-116; test: Cytotoxicity against human HCT116 cells after 24 hrs by MTT assay; assay type: functional, cell-based; method in brief: as §3
[15] = tested on: Pseudomonas aeruginosa; test: Antimicrobial activity against Pseudomonas aeruginosa ATCC 15499 assessed as diameter of inhibition zone at 20 uM after 24 hrs by Kirby -Baur disc diffusion method; assay type: functional; settings: ATCC 15499, 24 h, read-out: DIZ; method in brief: as §2
[16] = tested on: Salmonella typhi; test: Antimicrobial activity against Salmonella typhi ATCC 23564 assessed as diameter of inhibition zone at 80 uM after 24 hrs by Kirby -Baur disc diffusion method; assay type: functional, Salmonella enterica subsp. enterica serovar Typhi; settings: Salmonella enterica, ATCC 23564, 24 h; read-out: DIZ
[17] = tested on: Mus musculus; test: Antiinflammatory activity in mouse assessed as inhibition of carrageenan-induced increase in paw volume at 200 mg/kg administered 1 hr prior to carrageenan challenge measured after 3 hrs relative to control; assay type: functional
Method in brief: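 Mice were fasted 2 h and placed in groups of five. Controls received saline i.p. Phenylbutazone was given at 100 mg/kg i.p., curcumin at 200 mg/kg i.p., and derivatives at 200 mg/kg. After 1 h, 0.1 mL of 1% carrageenan in saline was injected subplantar into the right hind paw. Paw volume was followed by plethysmometer for 3 h, and % inhibition was calculated as (Vc − Vt)/Vc × 100.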

[18] = tested on: Curvularia lunata; test: Antifungal activity against Curvularia lunata MTCC 581 assessed as zone of inhibition at 80 uM after 48 hrs by disc diffusion method; assay type: functional; settings: MTCC 581, 48 h, read-out: IZ; method in brief: as §4
[19] = tested on: Trichoderma viride; test: Antifungal activity against Trichoderma viride MTCC 1107 assessed as zone of inhibition at 20 uM after 48 hrs by disc diffusion method; assay type: functional; settings: MTCC 1107, 48 h, read-out: IZ; method in brief: as §4
[20] = tested on: Aspergillus niger; test: Antifungal activity against Aspergillus niger MTCC 1108 assessed as zone of inhibition at 80 uM after 48 hrs by disc diffusion method; assay type: functional; settings: MTCC 1108, 48 h, read-out: IZ; method in brief: as §4
[21] = tested on: Aspergillus niger; test: Antifungal activity against Aspergillus niger MTCC 1108 after 48 hrs; assay type: functional; settings: MTCC 1108, 48 h
[22] = tested on: Aspergillus flavus; test: Antifungal activity against Aspergillus flavus MTCC 1021 assessed as zone of inhibition at 80 uM after 48 hrs by disc diffusion method; assay type: functional; settings: MTCC 1021, 48 h, read-out: IZ; method in brief: as §4
[23] = tested on: Staphylococcus aureus; test: Antimicrobial activity against Staphylococcus aureus ATCC 11632 assessed as diameter of inhibition zone at 20 uM after 24 hrs by Kirby -Baur disc diffusion method; assay type: functional; settings: ATCC 11632, 24 h, read-out: DIZ; method in brief: as §2
[24] = tested on: Bacillus cereus; test: Antimicrobial activity against Bacillus cereus MTCC 7350 after 24 hrs by broth micro serial dilution method; assay type: functional; settings: MTCC 7350, 24 h; method in brief: as §1
[25] = tested on: Trichoderma viride; test: Antifungal activity against Trichoderma viride MTCC 1107 assessed as zone of inhibition at 40 uM after 48 hrs by disc diffusion method; assay type: functional; settings: MTCC 1107, 48 h, read-out: IZ; method in brief: as §4
[26] = tested on: Salmonella typhi; test: Antimicrobial activity against Salmonella typhi ATCC 23564 assessed as diameter of inhibition zone at 20 uM after 24 hrs by Kirby -Baur disc diffusion method; assay type: functional, Salmonella enterica subsp. enterica serovar Typhi; settings: Salmonella enterica, ATCC 23564, 24 h; read-out: DIZ
[27] = tested on: Bacillus cereus; test: Antimicrobial activity against Bacillus cereus MTCC 7350 assessed as diameter of inhibition zone at 20 uM after 24 hrs by Kirby -Baur disc diffusion method; assay type: functional; method in brief: as §2
[28] = tested on: Curvularia lunata; test: Antifungal activity against Curvularia lunata MTCC 581 assessed as zone of inhibition at 20 uM after 48 hrs by disc diffusion method; assay type: functional; settings: MTCC 581, 48 h, read-out: IZ; method in brief: as §4
[29] = tested on: Curvularia lunata; test: Antifungal activity against Curvularia lunata MTCC 581 assessed as zone of inhibition at 40 uM after 48 hrs by disc diffusion method; assay type: functional; settings: MTCC 581, 48 h, read-out: IZ; method in brief: as §4
[30] = tested on: Pseudomonas aeruginosa; test: Antimicrobial activity against Pseudomonas aeruginosa ATCC 15499 after 24 hrs by broth micro serial dilution method; assay type: functional; settings: ATCC 15499, 24 h; method in brief: as §1
[31] = tested on: Salmonella typhi; test: Antimicrobial activity against Salmonella typhi ATCC 23564 assessed as diameter of inhibition zone at 40 uM after 24 hrs by Kirby -Baur disc diffusion method; assay type: functional, Salmonella enterica subsp. enterica serovar Typhi; settings: Salmonella enterica, ATCC 23564, 24 h; read-out: DIZ
[32] = tested on: Aspergillus flavus; test: Antifungal activity against Aspergillus flavus MTCC 1021 after 48 hrs; assay type: functional; settings: MTCC 1021, 48 h
[33] = tested on: Aspergillus niger; test: Antifungal activity against Aspergillus niger MTCC 1108 assessed as zone of inhibition at 20 uM after 48 hrs by disc diffusion method; assay type: functional; settings: MTCC 1108, 48 h, read-out: IZ; method in brief: as §4
[34] = tested on: Aspergillus flavus; test: Antifungal activity against Aspergillus flavus MTCC 1021 assessed as zone of inhibition at 40 uM after 48 hrs by disc diffusion method; assay type: functional; settings: MTCC 1021, 48 h, read-out: IZ; method in brief: as §4
[35] = tested on: Staphylococcus aureus; test: Antimicrobial activity against Staphylococcus aureus ATCC 11632 assessed as diameter of inhibition zone at 40 uM after 24 hrs by Kirby -Baur disc diffusion method; assay type: functional; settings: ATCC 11632, 24 h, read-out: DIZ; method in brief: as §2
[36] = tested on: Staphylococcus aureus; test: Antimicrobial activity against Staphylococcus aureus ATCC 11632 assessed as diameter of inhibition zone at 80 uM after 24 hrs by Kirby -Baur disc diffusion method; assay type: functional; settings: ATCC 11632, 24 h, read-out: DIZ; method in brief: as §2
[37] = tested on: Bacillus cereus; test: Antimicrobial activity against Bacillus cereus MTCC 7350 assessed as diameter of inhibition zone at 80 uM after 24 hrs by Kirby -Baur disc diffusion method; assay type: functional; settings: MTCC 7350, 24 h, read-out: DIZ; method in brief: as §2
[38] = tested on: Staphylococcus aureus; test: Antimicrobial activity against Staphylococcus aureus ATCC 11632 after 24 hrs by broth micro serial dilution method; assay type: functional; settings: ATCC 11632, 24 h; method in brief: as §1
[39] = tested on: Aspergillus niger; test: Antifungal activity against Aspergillus niger MTCC 1108 assessed as zone of inhibition at 40 uM after 48 hrs by disc diffusion method; assay type: functional; settings: MTCC 1108, 48 h, read-out: IZ; method in brief: as §4
[40] = tested on: QG-56; test: Cytotoxicity against human QG56 cells after 24 hrs by MTT assay; assay type: functional, cell-based; method in brief: as §3
[41] = tested on: Escherichia coli; test: Antimicrobial activity against Escherichia coli ATCC 35218 assessed as diameter of inhibition zone at 40 uM after 24 hrs by Kirby -Baur disc diffusion method; assay type: functional; settings: ATCC 35218, 24 h, read-out: DIZ; method in brief: as §2

COc1cc(/C=C/C(O)=C/C(/C=C/c2ccc(O)c(OC)c2)=N/c2ccc(S(=O)(=O)Nc3nc(C)cc(C)n3)cc2)ccc1O
MIC [1]: 20 µM (≈ 12.6 µg/mL) | zone of inhibition at 40 µM [2]: 16 mm | MIC [3]: 20 µM (≈ 12.6 µg/mL) | IC50 [4]: 25 µM | IC50 [5]: 25 µM | zone of inhibition at 80 µM [6]: 23 mm | zone of inhibition at 80 µM [7]: 19 mm | inhibition zone (IZ) [8]: inactive | zone of inhibition at 80 µM [9]: 22 mm | MIC [10]: 20 µM (≈ 12.6 µg/mL) | MIC [11]: 20 µM (≈ 12.6 µg/mL) | zone of inhibition at 20 µM [12]: 21 mm | zone of inhibition at 40 µM [13]: 9 mm | IC50 [14]: 25 µM | zone of inhibition at 20 µM [15]: 10 mm | zone of inhibition at 80 µM [16]: 17 mm | inhibition in vivo at 200 mg/kg [17]: 38.7% | zone of inhibition at 80 µM [18]: 19 mm | zone of inhibition at 20 µM [19]: 18 mm | zone of inhibition at 80 µM [20]: 16 mm | MIC [21]: 20 µM (≈ 12.6 µg/mL) | zone of inhibition at 80 µM [22]: 11 mm | zone of inhibition at 20 µM [23]: 16 mm | MIC [24]: 20 µM (≈ 12.6 µg/mL) | zone of inhibition at 40 µM [25]: 19 mm | zone of inhibition at 20 µM [26]: 10 mm | diameter of the inhibition zone (DIZ) [27]: inactive | zone of inhibition at 20 µM [28]: 12 mm | zone of inhibition at 40 µM [29]: 16 mm | MIC [30]: 20 µM (≈ 12.6 µg/mL) | zone of inhibition at 40 µM [31]: 14 mm | MIC [32]: > 80 µM | zone of inhibition at 20 µM [33]: 12 mm | zone of inhibition at 40 µM [34]: 9 mm | zone of inhibition at 40 µM [35]: 18 mm | zone of inhibition at 80 µM [36]: 22 mm | zone of inhibition at 80 µM [37]: 12 mm | MIC [38]: 20 µM (≈ 12.6 µg/mL) | zone of inhibition at 40 µM [39]: 14 mm | IC50 [40]: 50 µM | zone of inhibition at 40 µM [41]: 21 mm
